Assay [1] deals with T1, G-protein coupled receptor 55 (Homo sapiens, UniProt Q9Y2T6). In words: Agonist activity at human GPR55 expressed in Saccharomyces cerevisiae by beta-galactosidase reporter assay.
Assay [2] concerns the target T2, Sodium- and chloride-dependent glycine transporter 1 (Homo sapiens, UniProt P48067).
T2 sequence (P48067 whole entry): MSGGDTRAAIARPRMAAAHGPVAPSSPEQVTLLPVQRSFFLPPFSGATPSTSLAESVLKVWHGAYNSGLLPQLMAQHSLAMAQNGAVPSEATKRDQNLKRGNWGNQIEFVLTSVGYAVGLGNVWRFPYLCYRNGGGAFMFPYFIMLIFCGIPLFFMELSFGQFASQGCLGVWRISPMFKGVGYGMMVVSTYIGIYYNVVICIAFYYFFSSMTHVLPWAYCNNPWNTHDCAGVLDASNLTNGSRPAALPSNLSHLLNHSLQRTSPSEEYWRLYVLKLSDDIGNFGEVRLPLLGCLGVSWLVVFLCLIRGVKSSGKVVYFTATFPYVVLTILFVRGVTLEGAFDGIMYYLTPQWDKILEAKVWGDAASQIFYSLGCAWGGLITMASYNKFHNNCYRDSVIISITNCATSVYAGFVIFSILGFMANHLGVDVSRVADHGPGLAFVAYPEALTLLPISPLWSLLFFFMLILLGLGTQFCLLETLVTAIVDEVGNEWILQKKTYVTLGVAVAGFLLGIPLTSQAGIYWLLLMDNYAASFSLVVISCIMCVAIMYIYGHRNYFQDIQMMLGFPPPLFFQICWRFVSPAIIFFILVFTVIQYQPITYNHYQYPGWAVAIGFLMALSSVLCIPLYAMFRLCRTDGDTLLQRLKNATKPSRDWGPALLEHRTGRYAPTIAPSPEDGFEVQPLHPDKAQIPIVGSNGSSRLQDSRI
In words: Inhibition of GlyT1 (unknown origin) expressed in HEK293 cells by scintillation proximity assay. Format: cell-based.

Assay [3] concerns the target Cannabinoid receptor 2 (Homo sapiens) (UniProt P34972). Briefly: Antagonist activity at human CBR2 assessed as [35S]GTPgammaS binding at 10 uM by […] assay relative to control. The assay is classed as functional. Also on record: scale not given: the % may be the effect or the level left.
Assay [4] shares this target. In words: Agonist activity at CBR2 (unknown origin) assessed as [35S]GTPgammaS binding at 10 uM by […] assay relative to control. The assay is classed as functional.
The target of assay [5] is T1, G-protein coupled receptor 55. Briefly: Agonist activity at human GPR55 expressed in HEK293 cells assessed as calcium signalling at 10 uM by fura 2-based digital epifluorescence microscopy. The assay is classed as functional, cell-based.
Assay [6] addresses T3, Fatty-acid amide hydrolase 1 (Homo sapiens) (UniProt O00519).
T3 sequence (whole entry): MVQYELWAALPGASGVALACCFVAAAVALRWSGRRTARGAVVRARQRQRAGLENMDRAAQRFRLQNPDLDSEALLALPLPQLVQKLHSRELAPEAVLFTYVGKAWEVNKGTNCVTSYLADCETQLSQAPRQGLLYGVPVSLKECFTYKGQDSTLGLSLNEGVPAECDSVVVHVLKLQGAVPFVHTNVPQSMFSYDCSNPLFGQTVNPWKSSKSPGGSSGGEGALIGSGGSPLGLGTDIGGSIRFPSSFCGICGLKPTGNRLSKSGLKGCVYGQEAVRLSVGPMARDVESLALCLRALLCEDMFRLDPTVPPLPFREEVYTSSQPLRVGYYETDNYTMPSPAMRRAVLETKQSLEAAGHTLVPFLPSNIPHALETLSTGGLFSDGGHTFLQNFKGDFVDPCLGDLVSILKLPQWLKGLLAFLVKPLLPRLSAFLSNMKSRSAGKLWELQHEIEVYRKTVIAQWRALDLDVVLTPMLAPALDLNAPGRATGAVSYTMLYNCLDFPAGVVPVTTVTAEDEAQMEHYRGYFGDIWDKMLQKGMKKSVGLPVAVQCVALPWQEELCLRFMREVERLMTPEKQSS
In words: Inhibition of human FAAH expressed in African green monkey COS-7 cell membranes using [3H]-AEA as substrate assessed as residual activity at 10 uM preincubated for 10 mins followed by substrate addition measured after 10 mins by liquid scintillation counting analysis relative to control. An outline of the steps: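 Membranes of COS-7 cells overexpressing hFAAH, 1 μg protein per incubation. Substrate 20 μM AEA including 10 nM [3H]AEA (60 Ci/mmol). Compounds tested at 10 μM.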

For assay [7], the target named is Cannabinoid receptor 1 (Homo sapiens) (UniProt P21554). Briefly: Antagonist activity at human CBR1 assessed as [35S]GTPgammaS binding at 10 uM by radiometric assay relative to control. Also noted: scale not given: the % may be the effect or the level left.
Assay [8] deals with T4, Monoacylglycerol lipase ABHD6 (Homo sapiens) (UniProt Q9BV23).
T4 sequence (whole entry): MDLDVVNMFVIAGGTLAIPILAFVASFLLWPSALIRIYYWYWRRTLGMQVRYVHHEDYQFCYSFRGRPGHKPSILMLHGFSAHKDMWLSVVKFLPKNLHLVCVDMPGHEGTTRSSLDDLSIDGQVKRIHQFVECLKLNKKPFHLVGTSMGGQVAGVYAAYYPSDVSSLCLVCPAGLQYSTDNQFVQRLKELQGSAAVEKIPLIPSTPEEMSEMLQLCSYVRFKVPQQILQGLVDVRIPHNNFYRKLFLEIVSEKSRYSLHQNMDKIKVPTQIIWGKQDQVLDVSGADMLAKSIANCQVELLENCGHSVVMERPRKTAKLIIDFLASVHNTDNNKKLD
In words: Inhibition of human ABHD6 expressed in […] cells using 2-AG as substrate assessed as glycerol liberation at 1 uM preincubated for 30 mins followed by 2-AG addition measured for 90 mins by fluorescent glycerol assay relative to control. Format: cell-based. Also on record: scale not given: the % may be the effect or the level left. In short, it runs like this: (§1)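 Lysates of HEK293 cells transiently overexpressing hABHD6 or hABHD12, 0.3 μg protein/well. Pretreated 30 min with DMSO or compound, then 2-AG added (12.5 μM final). Glycerol release coupled enzymatically to H2O2-dependent resorufin formation; fluorescence (ex 530/em 590 nm) followed kinetically for 90 min.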

In assay [9] the target is T1, G-protein coupled receptor 55. In words: Agonist activity at human GPR55 expressed in CHOK1 cells at 10 uM by pathHunter beta-arrestin assay relative to control. Format: cell-based. The note with it: CHO-K1. In short, it runs like this: (§2)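 PathHunter eXpress GPR55 CHO-K1 β-arrestin kit run per the kit protocol, compounds screened at 10 μM. Luminescence read and expressed as percentage of the signal from bovine liver LPI at 1 μM. Mean with range of two experiments, each done in duplicate.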

In assay [10] the target is Cannabinoid receptor 1 (Homo sapiens) (UniProt P21554). In words: Agonist activity at CBR1 (unknown origin) assessed as [35S]GTPgammaS binding at 10 uM by […] assay relative to control. Format: functional.
Assay [11] concerns the target T5, Monoglyceride lipase (Homo sapiens) (UniProt Q99685).
T5 sequence (whole entry): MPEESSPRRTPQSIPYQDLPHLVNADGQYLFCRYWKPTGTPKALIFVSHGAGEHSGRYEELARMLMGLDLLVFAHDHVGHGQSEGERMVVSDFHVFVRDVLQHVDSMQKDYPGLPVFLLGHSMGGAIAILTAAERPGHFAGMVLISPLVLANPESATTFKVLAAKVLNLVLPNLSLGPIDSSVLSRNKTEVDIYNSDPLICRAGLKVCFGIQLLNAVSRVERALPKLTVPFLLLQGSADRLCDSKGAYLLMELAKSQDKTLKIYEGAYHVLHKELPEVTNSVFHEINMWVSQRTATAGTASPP
In words: Inhibition of human MGL expressed in […] cells using 2AG as substrate assessed as residual activity at 10 uM preincubated for 10 mins followed by substrate addition measured after 10 mins by HPLC analysis. Format: cell-based. In short, it runs like this: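 Lysates of HEK cells overexpressing hMGL, 2.5 μg protein per incubation, substrate at 50 μM. Compounds tested at 10 μM.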

Assay [12] concerns the target T1, G-protein coupled receptor 55. In words: Agonist activity at human GPR55 expressed in CHOK1 cells at 10 uM by pathHunter beta-arrestin assay relative to LPI. Format: cell-based. Conditions: CHO-K1. In short, it runs like this:
as §2

Assay [13] has as its target T6, Lysophosphatidylserine lipase ABHD12 (Homo sapiens) (UniProt Q8N2K0).
T6 sequence (whole entry): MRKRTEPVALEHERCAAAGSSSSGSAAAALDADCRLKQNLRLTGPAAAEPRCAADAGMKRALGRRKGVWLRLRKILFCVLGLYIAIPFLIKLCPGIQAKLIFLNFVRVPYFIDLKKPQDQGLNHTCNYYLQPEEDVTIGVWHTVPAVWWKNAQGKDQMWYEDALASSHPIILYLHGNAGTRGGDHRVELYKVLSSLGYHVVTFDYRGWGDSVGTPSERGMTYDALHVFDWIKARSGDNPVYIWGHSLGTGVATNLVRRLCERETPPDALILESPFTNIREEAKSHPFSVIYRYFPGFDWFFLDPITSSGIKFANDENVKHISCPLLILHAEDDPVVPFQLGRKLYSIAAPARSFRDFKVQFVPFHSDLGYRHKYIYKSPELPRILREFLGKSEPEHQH
In words: Inhibition of human ABHD12 expressed in […] cells using 2-AG as substrate assessed as glycerol liberation at 1 uM preincubated for 30 mins followed by 2-AG addition measured for 90 mins by fluorescent glycerol assay relative to control. Format: cell-based. Also noted: scale not given: the % may be the effect or the level left. An outline of the steps:
as §1

Each structure is given as a SMILES string. Active and inactive are the calls of the source. No cut-off for these calls is given here.

This passage reports EC50, IC50 and Activity results from ChEMBL document CHEMBL3745614, “Potent and selective N-(4-sulfamoylphenyl)thiourea-based GPR55 agonists” (Eur J Med Chem, 2016).

T1 sequence (Q9Y2T6 whole entry): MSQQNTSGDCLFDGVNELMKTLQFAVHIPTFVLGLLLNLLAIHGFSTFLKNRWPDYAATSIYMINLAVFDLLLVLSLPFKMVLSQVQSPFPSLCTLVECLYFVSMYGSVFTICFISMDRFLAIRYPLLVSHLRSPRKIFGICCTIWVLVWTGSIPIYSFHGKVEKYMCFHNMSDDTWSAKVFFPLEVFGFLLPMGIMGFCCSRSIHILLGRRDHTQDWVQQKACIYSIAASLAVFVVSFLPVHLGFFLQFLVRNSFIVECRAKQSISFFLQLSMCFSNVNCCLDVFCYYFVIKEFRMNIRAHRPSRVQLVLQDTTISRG
Chain of Cannabinoid receptor 2 (Homo sapiens) (P34972 whole entry): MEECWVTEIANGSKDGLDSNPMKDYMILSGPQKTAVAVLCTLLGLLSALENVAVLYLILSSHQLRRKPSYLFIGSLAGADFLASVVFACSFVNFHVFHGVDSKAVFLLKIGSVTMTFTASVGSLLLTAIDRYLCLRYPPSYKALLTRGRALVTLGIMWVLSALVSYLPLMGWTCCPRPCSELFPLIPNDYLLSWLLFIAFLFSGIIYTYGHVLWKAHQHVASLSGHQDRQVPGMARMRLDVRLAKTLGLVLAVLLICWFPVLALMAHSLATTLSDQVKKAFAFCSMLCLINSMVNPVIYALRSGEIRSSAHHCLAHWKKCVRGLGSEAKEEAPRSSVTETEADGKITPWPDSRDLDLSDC
Chain of Cannabinoid receptor 1 (Homo sapiens) (P21554 whole entry): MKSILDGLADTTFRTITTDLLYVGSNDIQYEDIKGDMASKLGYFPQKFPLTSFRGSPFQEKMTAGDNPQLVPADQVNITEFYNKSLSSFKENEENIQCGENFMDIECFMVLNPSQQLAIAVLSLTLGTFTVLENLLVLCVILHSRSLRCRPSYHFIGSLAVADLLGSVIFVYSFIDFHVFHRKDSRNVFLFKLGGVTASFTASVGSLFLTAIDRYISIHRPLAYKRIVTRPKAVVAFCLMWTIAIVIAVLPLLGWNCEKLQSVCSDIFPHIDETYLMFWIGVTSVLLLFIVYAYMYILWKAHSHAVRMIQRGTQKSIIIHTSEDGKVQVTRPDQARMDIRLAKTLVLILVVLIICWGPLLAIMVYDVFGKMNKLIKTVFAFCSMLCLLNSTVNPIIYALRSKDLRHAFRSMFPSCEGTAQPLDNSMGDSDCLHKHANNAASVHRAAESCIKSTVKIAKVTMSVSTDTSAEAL

Turning to `COC(C)c1ccc(N2CCN(C(=O)c3cc(S(C)(=O)=O)ccc3-c3ccc(F)cc3)CC2)c(F)c1` (stereo not given), the concentration giving a half-maximal response (EC50) in assay [1] came to 0.316 µM. In assay [2], this compound had a half-inhibitory concentration (IC50) of 0.02 µM.

Take `CS(=O)(=O)c1ccc(-c2ccc(F)cc2)c(C(=O)N2CCN(c3ccc(N)cc3F)CC2)c1`: a half-maximal effect in assay [1] (EC50) was put at 0.158 µM. This compound returned an IC50 in assay [2] of 10 µM.

With `O=C(NC(=S)Nc1ccc(S(=O)(=O)NCc2ccc(I)cc2)cc1)c1ccc(-c2ccccc2)cc1`, the Activity in assay [3] is 95%; in assay [4], 95%; in assay [6], 93%; in assay [7] it was 98%; in [8], 103%; in assay [9], 157%. In addition, the Activity in assay [10] was determined as 100%; in assay [11] it was 98%; in assay [12], 107%; in assay [13], 100%. Also, the outcome in [5] was inactive.
